Measurements from ChEMBL document CHEMBL2321834 (J Med Chem, 2013).
Active and inactive are the calls of the source. The rule behind the calls is not given here.

How the values were obtained:
[1] = target: T1, 17-beta-hydroxysteroid dehydrogenase type 1 (Homo sapiens) (UniProt P14061); details: at 1 µM
T1 sequence (whole entry): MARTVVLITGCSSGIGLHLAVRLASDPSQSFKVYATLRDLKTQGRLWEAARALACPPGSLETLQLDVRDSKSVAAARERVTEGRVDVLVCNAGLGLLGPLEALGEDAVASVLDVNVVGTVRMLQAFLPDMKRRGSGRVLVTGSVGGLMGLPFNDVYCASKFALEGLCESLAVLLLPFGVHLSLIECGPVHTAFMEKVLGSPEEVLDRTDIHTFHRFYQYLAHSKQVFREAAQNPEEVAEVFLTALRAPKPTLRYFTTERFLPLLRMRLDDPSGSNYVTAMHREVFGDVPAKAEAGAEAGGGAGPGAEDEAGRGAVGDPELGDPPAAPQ

[2] = target: T2, 17-beta-hydroxysteroid dehydrogenase type 2 (Homo sapiens) (UniProt P37059); details: Placenta, Microsomal, at 1 µM
T2 sequence (whole entry): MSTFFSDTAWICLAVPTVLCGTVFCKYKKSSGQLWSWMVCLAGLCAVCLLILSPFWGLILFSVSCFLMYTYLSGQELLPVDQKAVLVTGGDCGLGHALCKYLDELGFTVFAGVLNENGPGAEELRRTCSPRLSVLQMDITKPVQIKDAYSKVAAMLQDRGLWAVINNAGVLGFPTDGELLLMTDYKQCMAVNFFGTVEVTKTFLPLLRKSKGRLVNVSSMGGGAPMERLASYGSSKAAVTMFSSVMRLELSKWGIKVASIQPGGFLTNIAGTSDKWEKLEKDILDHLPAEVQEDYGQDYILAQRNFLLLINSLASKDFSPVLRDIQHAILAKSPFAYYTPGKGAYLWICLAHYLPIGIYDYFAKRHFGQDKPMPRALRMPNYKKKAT

Homo sapiens = species on record: Homo sapiens; experiment: Selectivity ratio of IC50 for 17beta-HSD1 in human placental microsomal fraction to IC50 for 17beta-HSD2 in human placental microsomal fraction; assay type: microsomes; details: Microsome
[3] = target: Estrogen receptor beta (Homo sapiens) (UniProt Q92731); experiment: Displacement of [3H]E2 from human recombinant ERbeta after 1 hr by scintillation counting analysis relative to E2
Sequence of Estrogen receptor beta (Homo sapiens) (Q92731 whole entry): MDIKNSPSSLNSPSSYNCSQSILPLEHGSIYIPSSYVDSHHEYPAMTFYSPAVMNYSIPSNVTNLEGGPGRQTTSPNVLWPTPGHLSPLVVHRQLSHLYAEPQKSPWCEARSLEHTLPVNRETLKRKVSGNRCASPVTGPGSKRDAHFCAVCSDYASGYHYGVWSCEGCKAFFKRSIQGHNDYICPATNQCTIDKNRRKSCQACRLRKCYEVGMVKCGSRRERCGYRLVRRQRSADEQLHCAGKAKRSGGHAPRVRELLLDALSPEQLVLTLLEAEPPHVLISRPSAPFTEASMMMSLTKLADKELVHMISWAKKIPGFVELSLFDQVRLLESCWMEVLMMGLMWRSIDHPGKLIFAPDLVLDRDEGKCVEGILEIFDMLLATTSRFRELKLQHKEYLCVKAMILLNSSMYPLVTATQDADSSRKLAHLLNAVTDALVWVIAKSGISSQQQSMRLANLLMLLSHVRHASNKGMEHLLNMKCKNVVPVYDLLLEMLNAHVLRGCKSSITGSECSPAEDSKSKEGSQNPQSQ
How it was run: (§1)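 Competitive binding assay against ERα and ERβ, with E2 as internal reference.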

[4] = target: T3, Estrogen receptor (Homo sapiens) (UniProt P03372); experiment: Displacement of [3H]E2 from human recombinant ERalpha after 1 hr by scintillation counting analysis relative to E2
T3 sequence (whole entry): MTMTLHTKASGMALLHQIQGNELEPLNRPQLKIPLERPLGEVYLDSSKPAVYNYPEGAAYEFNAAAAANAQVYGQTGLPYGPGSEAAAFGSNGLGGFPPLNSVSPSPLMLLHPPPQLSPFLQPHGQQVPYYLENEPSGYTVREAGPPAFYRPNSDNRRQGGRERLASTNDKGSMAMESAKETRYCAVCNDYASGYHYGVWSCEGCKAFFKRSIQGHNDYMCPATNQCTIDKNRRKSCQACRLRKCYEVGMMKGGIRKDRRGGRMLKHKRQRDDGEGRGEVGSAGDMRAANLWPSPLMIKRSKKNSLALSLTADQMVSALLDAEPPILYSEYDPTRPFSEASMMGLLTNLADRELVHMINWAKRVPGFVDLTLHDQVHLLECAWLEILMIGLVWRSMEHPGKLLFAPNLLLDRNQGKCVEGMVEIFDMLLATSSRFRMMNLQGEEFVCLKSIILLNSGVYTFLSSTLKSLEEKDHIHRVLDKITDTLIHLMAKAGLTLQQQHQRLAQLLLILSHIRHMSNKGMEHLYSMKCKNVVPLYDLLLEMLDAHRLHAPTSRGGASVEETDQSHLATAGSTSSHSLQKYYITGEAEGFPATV
How it was run: as §1

[5] = target: T4, 17-beta-hydroxysteroid dehydrogenase type 2 (Homo sapiens, UniProt P37059); experiment: Inhibition of 17beta-HSD2 (unknown origin)
T4 sequence (P37059 whole entry): T2 sequence (whole entry)
How it was run: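 Microsomal fraction of human placenta as enzyme source, incubated with tritiated E2, cofactor and inhibitor. Substrate and product separated by HPLC to give percent inhibition. IC50 determined for selected compounds.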

[6] = target: T5, 17-beta-hydroxysteroid dehydrogenase type 1 (Homo sapiens, UniProt P14061); experiment: Inhibition of 17beta-HSD1 in human placental cytosolic fraction using [3H]E1 as substrate assessed as formation of E2 by HPLC analysis
T5 sequence (P14061 whole entry): T1 sequence (whole entry)

[7] = target: T6, Aldo-keto reductase family 1 member C3 (Homo sapiens) (UniProt P42330); experiment: Inhibition of human recombinant 17beta-HSD5 expressed in Escherichia coli using [1,2,6,7-3H]A-dione as substrate at 1 uM by scintillation counting analysis
T6 sequence (whole entry): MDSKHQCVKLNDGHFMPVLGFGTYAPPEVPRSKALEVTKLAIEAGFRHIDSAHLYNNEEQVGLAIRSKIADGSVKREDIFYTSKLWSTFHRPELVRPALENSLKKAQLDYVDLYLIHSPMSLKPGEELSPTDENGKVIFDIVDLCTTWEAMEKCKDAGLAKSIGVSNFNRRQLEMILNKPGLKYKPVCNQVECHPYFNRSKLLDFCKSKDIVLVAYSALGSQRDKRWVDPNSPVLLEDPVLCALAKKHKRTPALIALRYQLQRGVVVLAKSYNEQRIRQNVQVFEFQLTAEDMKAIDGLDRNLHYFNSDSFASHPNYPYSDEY

[8] = target: T7, Peroxisomal multifunctional enzyme type 2 (Homo sapiens) (UniProt P51659); experiment: Inhibition of human recombinant 17beta-HSD4 SDR domain expressed in Escherichia coli using [6,7-3H]E2 as substrate at 1 uM by scintillation counting analysis
T7 sequence (whole entry): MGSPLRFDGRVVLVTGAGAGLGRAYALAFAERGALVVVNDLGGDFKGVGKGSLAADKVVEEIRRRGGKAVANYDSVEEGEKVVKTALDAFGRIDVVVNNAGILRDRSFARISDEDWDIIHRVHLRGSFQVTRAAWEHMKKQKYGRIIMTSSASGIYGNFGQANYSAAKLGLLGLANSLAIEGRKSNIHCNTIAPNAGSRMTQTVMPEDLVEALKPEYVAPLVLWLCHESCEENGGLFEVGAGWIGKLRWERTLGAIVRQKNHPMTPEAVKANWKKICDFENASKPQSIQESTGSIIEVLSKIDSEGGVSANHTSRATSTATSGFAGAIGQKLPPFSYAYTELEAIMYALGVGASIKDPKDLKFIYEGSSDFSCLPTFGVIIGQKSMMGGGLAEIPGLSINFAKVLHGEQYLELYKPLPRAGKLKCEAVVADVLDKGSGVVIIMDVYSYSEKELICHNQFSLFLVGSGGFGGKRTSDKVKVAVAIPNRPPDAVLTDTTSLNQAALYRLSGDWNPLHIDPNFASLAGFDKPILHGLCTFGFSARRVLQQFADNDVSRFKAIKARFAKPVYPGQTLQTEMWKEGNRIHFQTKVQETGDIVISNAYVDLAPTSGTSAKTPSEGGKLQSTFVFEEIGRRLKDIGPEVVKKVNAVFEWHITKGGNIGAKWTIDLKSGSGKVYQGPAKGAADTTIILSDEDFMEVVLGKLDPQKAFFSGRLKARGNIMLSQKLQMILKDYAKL

[9] = target: T2, 17-beta-hydroxysteroid dehydrogenase type 2 (Homo sapiens); experiment: Inhibition of 17beta-HSD2 in human MDA-MB-231 cells using [3H]E2 as substrate at 1 uM after 6 hrs by HPLC analysis; assay type: cell-based

inhibition [1] | inhibition [2] | RBA [3] | RBA [4] | Structure (SMILES) | further results
11% | 18% | – | – | COc1cccc(CCN(C)C(=O)c2ccc(-c3ccccc3)s2)c1 | –
< 10% | 11% | – | – | CN(CCc1cccc(O)c1)C(=O)c1ccc(-c2ccccc2)s1 | –
24% | 71% | < 0.1% | < 0.1% | Cc1cccc(N(C)C(=O)c2ccc(-c3cccc(O)c3)s2)c1 | Ratio IC50 (Homo sapiens): 11
< 10% | 64% | – | – | COc1cccc(-c2cccc(C(=O)N(C)c3cccc(OC)c3)c2)c1 | –
30% | 77% | < 0.1% | < 0.1% | COc1cccc(N(C)C(=O)c2ccc(-c3ccc(OC)cc3OC)s2)c1 | Ratio IC50 (Homo sapiens): 6
10% | 60% | – | – | CN(Cc1cccc(O)c1)C(=O)c1cccc(-c2cccc(O)c2)c1 | –
21% | 70% | – | – | CN(Cc1cccc(O)c1)C(=O)c1ccc(-c2cccc(O)c2)s1 | Ratio IC50 (Homo sapiens): 14
< 10% | 31% | – | – | COc1cccc(CCN(C)C(=O)c2ccc(-c3cccc(OC)c3)s2)c1 | –
< 10% | < 10% | – | – | COc1cccc(CCN(C)C(=O)c2ccc(-c3cccc(F)c3)s2)c1 | –
– | – | – | – | C[C@]12CC[C@@H]3c4ccc(O)cc4CC[C@H]3[C@@H]1CC[C@@]21CCCC(=O)O1 | IC50 [5]: 0.034 µM
17% | 66% | – | – | COc1cccc(N(C)C(=O)c2ccc(-c3ccc(F)c(OC)c3)s2)c1 | –
– | – | < 0.1% | < 0.1% | COc1cccc(N(C)C(=O)c2ccc(-c3cccc(SC)c3)s2)c1 | –
< 10% | 63% | – | – | COc1cccc(CN(C)C(=O)c2ccc(-c3cccc(OC)c3)s2)c1 | –
16% | 83% | – | – | CN(Cc1cccc(O)c1)C(=O)c1ccc(-c2ccccc2O)s1 | –
24% | 82% | < 0.1% | < 0.1% | COc1cccc(N(C)C(=O)c2ccc(-c3ccccc3)s2)c1 | Ratio IC50 (Homo sapiens): 21
12% | 17% | – | – | CN(CCc1cccc(O)c1)C(=O)c1ccc(-c2cccc(F)c2)s1 | –
13% | 75% | < 0.1% | < 0.1% | COc1cccc(-c2ccc(C(=O)N(C)c3cccc(C(F)(F)F)c3)s2)c1 | Ratio IC50 (Homo sapiens): 17
– | – | < 0.1% | < 0.1% | COc1cccc(-c2ccc(C(=O)N(C)c3cccc(C)c3)s2)c1F | –

inhibition [1] | inhibition [2] | RBA [3] | RBA [4] | Structure (SMILES) | further results
– | – | < 0.1% | < 0.1% | COc1cccc(N(C)C(=O)c2ccc(-c3c(F)ccc(OC)c3F)s2)c1 | –
50% | 83% | < 0.1% | < 0.1% | COc1cccc(-c2ccc(C(=O)N(C)c3cccc(-c4ccccc4)c3)s2)c1 | Ratio IC50 (Homo sapiens): 8
23% | 37% | – | – | CN(CCc1cccc(O)c1)C(=O)c1ccc(-c2cccc(O)c2)s1 | –
15% | 72% | < 0.1% | < 0.1% | COc1cccc(N(C)C(=O)c2ccc(-c3ccc(OC)c(F)c3)s2)c1 | IC50 [6]: > 40 µM
– | – | < 0.1% | < 0.1% | COc1cccc(N(C)C(=O)c2ccc(-c3cccc(C)c3)s2)c1 | –
– | – | < 0.1% | < 0.1% | COc1cccc(-c2ccc(C(=O)N(C)c3cccc(OC)c3)s2)c1 | –
< 10% | < 10% | – | – | COc1cccc(CN(C)C(=O)c2ccc(-c3ccc(C#N)cc3)s2)c1 | –
< 10% | 13% | – | – | COc1ccc(-c2cccc(C(=O)N(C)Cc3cccc(OC)c3)c2)cc1 | –
– | – | < 0.1% | < 0.1% | COc1cccc(N(C)C(=O)c2ccc(-c3cccc(C)c3F)s2)c1 | –
< 10% | 87% | < 0.1% | < 0.1% | COc1cccc(-c2ccc(C(=O)N(C)c3cccc(C)c3)s2)c1 | Ratio IC50 (Homo sapiens): 55
20% | 71% | – | – | CN(Cc1cccc(O)c1)C(=O)c1ccc(-c2cccc(F)c2)s1 | –
< 10% | – | – | – | COc1cccc(CN(C)C(=O)c2ccc(-c3ccccc3OC)s2)c1 | –
– | – | – | – | CN1C(=O)C[C@@H](c2ccccc2)[C@H]1[C@H](O)c1ccc(-c2cccnc2)s1 | inhibition [7]: 88%; inhibition [8]: inactive
– | – | – | – | Cn1nc(-c2cccc(O)c2)nc1-c1ccc(-c2cccc(O)c2)cc1 | IC50 [5]: 1.4 µM
11% | 82% | < 0.1% | < 0.1% | COc1cccc(N(C)C(=O)c2ccc(-c3cccc(N(C)C)c3)s2)c1 | inhibition [9]: 71%; Ratio IC50 (Homo sapiens): 63
18% | 49% | – | – | COc1ccc(N(C)C(=O)c2ccc(-c3cccc(OC)c3F)s2)cc1 | –
– | – | < 0.1% | < 0.1% | COc1ccc(-c2ccc(C(=O)N(C)c3cccc(OC)c3)s2)cc1 | –
